Calls of active or inactive are those of the source. The calls are words filed in the database; no cut-off is given here.
What was measured:
[1] = system: CYP11B1; assay: Upregulation of CYP11B1 gene expression in human NCI-H295R cells at 0.1 uM measured after 24 hrs relative to control; format: ADME, cell-based; settings: read-out: FC
How it was run: (§1)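 H295R cells were incubated for 24 h with test agent at 10 μM or angiotensin-II at 0.1 μM. CYP11B1 and CYP11B2 mRNA levels were measured and expressed as fold of control.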

[2] = system: CYP11B2; assay: Upregulation of CYP11B2 gene expression in human NCI-H295R cells at 0.1 uM measured after 24 hrs relative to control; format: ADME, cell-based; settings: read-out: FC; how it was run: as §1
[3] = target: T1, Cholesteryl ester transfer protein (Homo sapiens, UniProt P11597); assay: Inhibition of human recombinant CETP assessed as reduction in [3H]CE/HDL transfer incubated for 4 hrs by scintillation proximity assay
T1 sequence (P11597 whole entry): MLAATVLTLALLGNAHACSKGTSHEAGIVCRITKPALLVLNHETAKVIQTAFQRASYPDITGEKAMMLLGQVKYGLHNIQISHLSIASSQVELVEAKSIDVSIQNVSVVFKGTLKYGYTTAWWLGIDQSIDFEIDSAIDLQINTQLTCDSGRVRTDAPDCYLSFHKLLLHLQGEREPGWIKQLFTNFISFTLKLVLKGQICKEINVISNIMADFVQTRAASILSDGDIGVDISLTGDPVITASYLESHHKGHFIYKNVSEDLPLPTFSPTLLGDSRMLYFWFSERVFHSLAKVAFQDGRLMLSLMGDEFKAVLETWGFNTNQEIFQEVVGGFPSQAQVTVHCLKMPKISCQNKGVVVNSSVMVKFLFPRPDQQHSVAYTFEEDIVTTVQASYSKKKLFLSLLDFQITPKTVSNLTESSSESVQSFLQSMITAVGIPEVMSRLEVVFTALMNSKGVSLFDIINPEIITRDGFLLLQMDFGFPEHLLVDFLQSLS
How it was run: (§2)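 CETP activity was measured by scintillation proximity assay and by human whole plasma assay. Each was run in duplicate at six concentrations, and the mean values were used to calculate IC50.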

[4] = Stability in human liver microsomes assessed as parent compound remaining at 50 uM preincubated for 5 to 7 mins followed by NADPH addition and measured 10 mins post-dose by LC-MS/MS; format: ADME, Microsome; settings: read-out: Stability
[5] = target: T1, Cholesteryl ester transfer protein; assay: Inhibition of CETP in human whole plasma assessed as reduction in [3H]-CE/HDL transfer incubated for 2.5 hrs by topcount scintillation counting assay; format: cell-free; how it was run: as §2
[6] = Stability in mouse liver microsomes assessed as parent compound remaining at 50 uM preincubated for 5 to 7 mins followed by NADPH addition and measured 10 mins post-dose by LC-MS/MS; format: ADME, Microsome; settings: read-out: Stability
[7] = target: Voltage-gated inwardly rectifying potassium channel KCNH2 (Homo sapiens, UniProt Q12809); assay: Inhibition of human ERG expressed in HEK293 cells by flux assay
Chain of Voltage-gated inwardly rectifying potassium channel KCNH2 (Q12809 whole entry): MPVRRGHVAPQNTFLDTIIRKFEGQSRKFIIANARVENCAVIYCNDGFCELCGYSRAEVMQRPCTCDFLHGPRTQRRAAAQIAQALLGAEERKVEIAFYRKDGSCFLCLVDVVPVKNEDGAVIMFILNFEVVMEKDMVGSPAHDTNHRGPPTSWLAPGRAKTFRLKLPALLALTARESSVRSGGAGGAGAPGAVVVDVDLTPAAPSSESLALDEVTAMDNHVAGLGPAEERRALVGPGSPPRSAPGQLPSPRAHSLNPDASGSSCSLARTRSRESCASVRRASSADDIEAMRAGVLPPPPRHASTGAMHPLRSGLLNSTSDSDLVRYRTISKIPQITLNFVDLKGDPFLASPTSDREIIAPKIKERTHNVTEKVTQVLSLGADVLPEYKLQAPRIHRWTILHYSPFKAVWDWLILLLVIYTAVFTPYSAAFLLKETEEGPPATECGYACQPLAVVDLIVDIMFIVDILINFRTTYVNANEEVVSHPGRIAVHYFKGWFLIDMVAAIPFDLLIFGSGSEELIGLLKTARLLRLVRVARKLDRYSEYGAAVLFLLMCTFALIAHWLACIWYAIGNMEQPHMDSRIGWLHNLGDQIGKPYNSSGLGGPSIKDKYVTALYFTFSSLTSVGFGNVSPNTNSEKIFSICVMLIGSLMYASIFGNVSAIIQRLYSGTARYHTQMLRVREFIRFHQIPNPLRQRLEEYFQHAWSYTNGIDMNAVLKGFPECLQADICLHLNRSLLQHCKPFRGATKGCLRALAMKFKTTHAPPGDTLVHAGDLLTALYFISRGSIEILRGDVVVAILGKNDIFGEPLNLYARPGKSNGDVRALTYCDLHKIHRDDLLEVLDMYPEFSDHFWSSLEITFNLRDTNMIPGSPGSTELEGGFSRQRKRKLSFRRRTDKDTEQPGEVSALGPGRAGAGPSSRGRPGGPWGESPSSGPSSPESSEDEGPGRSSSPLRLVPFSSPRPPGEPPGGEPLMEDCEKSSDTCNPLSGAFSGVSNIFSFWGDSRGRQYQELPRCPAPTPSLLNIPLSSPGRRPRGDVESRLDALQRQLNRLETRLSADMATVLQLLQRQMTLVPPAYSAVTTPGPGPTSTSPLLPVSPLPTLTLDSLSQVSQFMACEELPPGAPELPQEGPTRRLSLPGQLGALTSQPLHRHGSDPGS

[8] = system: Mus musculus; assay: In vivo inhibition of CETP in hCETP/apoB-100 dual transgenic mouse assessed as reduction in [3H]-CE transfer at 10 mg/kg, po administered via gavage measured after 2 to 8 hrs by radioactivity based assay; format: functional, organism-based
[9] = target: T2, Cholesteryl ester transfer protein (Homo sapiens) (UniProt P11597); assay: Potency index, ratio of torcetrapib IC50 to test compound IC50 for inhibition of CETP in human whole plasma; format: cell-free
T2 sequence (whole entry): T1 sequence (P11597 whole entry)

[10] = Volume of distribution at steady state in Sprague-Dawley rat at 1 mg/kg, iv or 10 mg/kg, po administered via gavage measured upto 24 hrs by LC-MS/MS; format: ADME, organism-based; settings: in vivo, read-out: Vdss
How it was run: (§3)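 Single IV and oral doses: rat 1 mg/kg IV and 10 mg/kg PO; mouse 5 mg/kg IV and 10 mg/kg PO; monkey 1 mg/kg IV and 5 mg/kg PO. IV vehicle was 10% Cremophor/10% EtOH/80% H2O for rodents and 70% PEG-400/10% EtOH/20% H2O for monkey. Oral vehicle was 15% Miglyol 812/30% Capmul MCM/15% Triacetin/40% Cremophor RH40, or the Cremophor vehicle for rat. Vss, Cl, t1/2 and %F were derived.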

[11] = Oral bioavailability in Sprague-Dawley rat at 10 mg/kg administered via gavage measured upto 24 hrs by LC-MS/MS; format: ADME, organism-based; settings: in vivo; how it was run: as §3
[12] = Half life in Sprague-Dawley rat at 1 mg/kg, iv or 10 mg/kg, po administered via gavage measured upto 24 hrs by LC-MS/MS; format: ADME, organism-based; settings: in vivo; how it was run: as §3
[13] = Clearance in Sprague-Dawley rat at 1 mg/kg, iv or 10 mg/kg, po administered via gavage measured upto 24 hrs by LC-MS/MS; format: ADME, organism-based; settings: in vivo; how it was run: as §3
[14] = system: Mus musculus; assay: In vivo inhibition of CETP in hCETP/apoB-100 dual transgenic mouse assessed as reduction in [3H]-CE transfer at 1 mg/kg, po administered via gavage measured after 2 to 8 hrs by radioactivity based assay; format: functional, organism-based

Row | Compound | IC50 [3] | remaining at 10 min, 50 µM [4] | IC50 [5] | remaining at 10 min, 50 µM [6] | IC50 [7] | other results
1 | CC[C@H](C)[C@H](NC(=O)[C@H](Cc1ccc(O)cc1)NC(=O)[C@@H](NC(=O)[C@H](CCCNC(=N)N)NC(=O)[C@@H](N)CC(=O)O)C(C)C)C(=O)N[C@@H](Cc1cnc[nH]1)C(=O)N1CCC[C@H]1C(=O)N[C@@H](Cc1ccccc1)C(=O)O [ANGIOTENSIN II] |  |  |  |  |  | fold induction at 24 h, 0.1 µM [1]: 4; fold induction at 24 h, 0.1 µM [2]: 4
2 | CC(C)Oc1cc([C@@](Cc2ccccc2)(NC(=O)C(O)C(O)(C(F)(F)F)C(F)(F)F)c2cc(F)cc(OC(F)(F)C(F)F)c2)ccc1F (stereo partly specified) | 1 nM | 89% | 84 nM | 100% |  | 
3 | NC(C(=O)N[C@](Cc1ccccc1)(c1ccc(F)cc1)c1cc(F)cc(C(F)(F)F)c1)C(O)(C(F)(F)F)C(F)(F)F (stereo partly specified) | 11 nM | 100% | 430 nM | 72% | > 80000 nM | 
4 | CC(C)Oc1cc([C@@](Cc2ccccc2)(NCC(N)C(O)(C(F)(F)F)C(F)(F)F)c2cc(F)cc(OC(F)(F)C(F)F)c2)ccc1F (stereo partly specified) | 26 nM | 81% | 200 nM | 68% | > 80000 nM | 
5 | O=C(N[C@@](Cc1ccccc1)(c1cc(F)cc(C(F)(F)F)c1)c1ccc(Cl)cn1)C(O)C(O)(C(F)(F)F)C(F)(F)F (stereo partly specified) | 35 nM |  | 1400 nM |  |  | 
6 | CC(C)NC(C(=O)N[C@](Cc1ccccc1)(c1ccc(F)cc1)c1cc(F)cc(C(F)(F)F)c1)C(O)(C(F)(F)F)C(F)(F)F (stereo partly specified) | 230 nM | 71% | 7100 nM | 54% | 63000 nM | 
7 | CN(C)C(C(=O)N[C@](Cc1ccccc1)(c1ccc(F)cc1)c1cc(F)cc(C(F)(F)F)c1)C(O)(C(F)(F)F)C(F)(F)F (stereo partly specified) | 3300 nM | 58% | 30000 nM | 82% | 16000 nM | 
8 | CNC(C(=O)N[C@](Cc1ccccc1)(c1ccc(F)cc1)c1cc(F)cc(C(F)(F)F)c1)C(O)(C(F)(F)F)C(F)(F)F (stereo partly specified) | 140 nM | 62% | 6200 nM | 87% | 13000 nM | 
9 | CCOC(=O)N1c2ccc(C(F)(F)F)cc2[C@@H](N(Cc2cc(C(F)(F)F)cc(C(F)(F)F)c2)C(=O)OC)C[C@H]1CC |  |  |  |  |  | inhibition [8]: Active
10 | CC(C)(C)Oc1cc([C@@](Cc2ccccc2)(NC(=O)C(N)C(O)(C(F)(F)F)C(F)(F)F)c2cc(F)cc(OC(F)(F)C(F)F)c2)ccc1F (stereo partly specified) | 5 nM | 100% | 140 nM | 100% |  | 
11 | CC(C)Oc1cc([C@@](Cc2ccccc2)(NCC(O)C(O)(C(F)(F)F)C(F)(F)F)c2cc(F)cc(OC(F)(F)C(F)F)c2)ccc1F (stereo partly specified) | 5 nM | 100% | 58 nM | 100% | 12000 nM | 
12 | NC(C(=O)N[C@@](Cc1ccccc1)(c1cc(F)cc(OC(F)(F)C(F)F)c1)c1ccc(Cl)cn1)C(O)(C(F)(F)F)C(F)(F)F (stereo in doubt; 9a) | 53 nM | 100% | 5900 nM | 100% | > 80000 nM | 
13 | NC(C(=O)N[C@@](Cc1ccccc1)(c1cc(F)cc(OC(F)(F)C(F)F)c1)c1ccc(Cl)cn1)C(O)(C(F)(F)F)C(F)(F)F (stereo in doubt; 9b) | 80 nM |  | 940 nM |  |  | IC50 ([7]; hek293): > 80000 nM
14 | CC(C)Oc1cc([C@@](Cc2ccccc2)(NC(=O)C(N)C(O)(C(F)(F)F)C(F)(F)F)c2cc(F)cc(OC(F)(F)C(F)F)c2)ccc1F (stereo partly specified) | 3 nM | 95% | 56 nM | 90% | 44000 nM | Ratio IC50 [9]: 2; Vd [10]: 0.5 L/kg; bioavailability [11]: 12%; half-life [12]: 1.9 h; clearance [13]: 5.4 mL/min/kg; inhibition [14]: Active
15 | O=C(CC(O)(C(F)(F)F)C(F)(F)F)N[C@@](Cc1ccccc1)(c1cc(F)cc(C(F)(F)F)c1)c1ccc(Cl)cn1 | 120 nM | 92% | 3800 nM | 91% | 22000 nM | 
16 | CC(C)Oc1cc([C@@](Cc2ccccc2)(NC(=O)C(N)C(O)C(F)(F)F)c2cc(F)cc(OC(F)(F)C(F)F)c2)ccc1F (stereo partly specified) | 6 nM | 2% | 270 nM | 16% |  | 
